Data: ChEMBL document CHEMBL4052583, “A Potent, Selective, and Orally Bioavailable HCV NS5A Inhibitor for Treatment of Hepatitis C Virus: (S)-1-((R)-2-(Cyclopropanecarboxamido)-2-phenylacetyl)-N-(4-phenylthiazol-2-yl)pyrrolidine-2-carboxamide” (J Med Chem, 2017)

Tests used:
[1] = Half life in Sprague-Dawley rat at 1 mg/kg, iv after 1 to 24 hrs by HPLC-MS/MS method; assay type: ADME, organism-based; details: in vivo
Outline: (§1)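 Rats received a single intravenous dose of 1 mg/kg. Clearance (mL/min/kg), steady-state volume of distribution (L/kg), half-life (h) and AUC (ng/mL×h) were reported as mean ± spread.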

[2] = Half life in Sprague-Dawley rat at 5 mg/kg, po after 1 to 24 hrs by HPLC-MS/MS method; assay type: ADME, organism-based; details: in vivo
[3] = Inhibition of NS5A in HCV genotype 1b Ava5 infected in human HuH7 cells containing Ava5-EG(D4AB)SEAP subgenomic replicons assessed as reduction in viral replicon growth incubated for 1 day by Phospha-light assay method; assay type: cell-based, Hepatitis C virus subtype 1b; details: Hepatitis C virus, Ava5, 24 h
[4] = Cytotoxic activity against human HuH7 cells containing HCV subgenomic replicons Ava5-EG(D4AB)SEAP by MTS assay; assay type: cell-based, Huh-7
[5] = Cmax in Sprague-Dawley rat at 5 mg/kg, po after 1 to 24 hrs by HPLC-MS/MS method; assay type: ADME, organism-based; design: dose 5 mg/kg, route oral; details: in vivo
Outline: (§2)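 Rats were dosed orally at 5 mg/kg. Tmax (h), Cmax (ng/mL), AUC (ng/mL×h) and oral bioavailability F (%) were reported.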

[6] = Clearance in Sprague-Dawley rat at 1 mg/kg, iv after 1 to 24 hrs by HPLC-MS/MS method; assay type: ADME, organism-based; details: in vivo; outline: as §1
[7] = Oral bioavailability in Sprague-Dawley rat at 5 mg/kg after 1 to 24 hrs by HPLC-MS/MS method; assay type: ADME, organism-based; details: in vivo; outline: as §2
[8] = Volume of distribution at steady state in Sprague-Dawley rat at 1 mg/kg, iv after 1 to 24 hrs by HPLC-MS/MS method; assay type: ADME, organism-based; details: in vivo, read-out: Vdss; outline: as §1
[9] = Tmax in Sprague-Dawley rat at 5 mg/kg, po after 1 to 24 hrs by HPLC-MS/MS method; assay type: ADME, organism-based; details: in vivo; outline: as §2
[10] = AUC in Sprague-Dawley rat at 1 mg/kg, iv after 1 to 24 hrs by HPLC-MS/MS method; assay type: ADME, organism-based; details: in vivo; outline: as §1
[11] = AUC in Sprague-Dawley rat at 5 mg/kg, po after 1 to 24 hrs by HPLC-MS/MS method; assay type: ADME, organism-based; details: in vivo; outline: as §2
[12] = Selectivity index, ratio of CC50 for cytotoxic activity against human HuH7 cells containing HCV subgenomic replicons Ava5-EG(D4AB)SEAP to IC50 for inhibition of NS5A in HCV genotype 1b Ava5 infected in human HuH7 cells containing Ava5-EG(D4AB)SEAP subgenomic replicons

| Compound | EC50 [3] | CC50 [4] | further results |
| --- | --- | --- | --- |
| O=C(N[C@@H](C(=O)N1CCC[C@H]1C(=O)Nc1nc(-c2ccccc2)cs1)c1ccccc1)c1ccncc1 | 3.8 nM | > 50000 nM | half-life [1]: 0.5 h; half-life [2]: 4.5 h; Cmax [5]: 58.3 ng/mL; clearance [6]: 62.2 mL/min/kg; bioavailability [7]: 10.1%; Vd [8]: 1.8 L/kg; Tmax [9]: 0.7 h; AUC [10]: 296 ng·h/mL; AUC [11]: 125 ng·h/mL |
| O=C(Nc1nccs1)[C@@H]1CCCN1C(=O)[C@H](NC(=O)N1CCOCC1)c1ccccc1 | 9650 nM | > 50000 nM | – |
| C[C@@H](NC(=O)N1CCOCC1)C(=O)N1CCC[C@H]1C(=O)Nc1nc(-c2ccccc2)cs1 | 1310 nM | > 50000 nM | – |
| O=C(N[C@@H](C(=O)N1CCC[C@H]1C(=O)Nc1nc(-c2ccccc2)cs1)c1ccccc1)C1CCCC1 | 13 nM | > 50000 nM | – |
| CC(=O)N[C@@H](C(=O)N1CCC[C@H]1C(=O)Nc1nc(-c2ccccc2)cs1)c1ccccc1 | 16 nM | > 50000 nM | – |
| O=C(NC1CC1)N[C@@H](C(=O)N1CCC[C@H]1C(=O)Nc1nc(-c2ccccc2)cs1)c1ccccc1 | 3.5 nM | > 50000 nM | – |
| O=C(Nc1nc(-c2ccccc2)cs1)[C@@H]1CCCN1C(=O)[C@H](NC(=S)Nc1ccccc1)c1ccccc1 | 46 nM | > 50000 nM | – |
| O=C(NC1CCCCC1)N[C@@H](C(=O)N1CCC[C@H]1C(=O)Nc1nc(-c2ccccc2)cs1)c1ccccc1 | 3.3 nM | > 50000 nM | – |
| O=C(Nc1nc(-c2ccccc2)cs1)[C@@H]1CCCN1C(=O)[C@H](NC(=S)NC1CCCCC1)c1ccccc1 | 3.2 nM | > 50000 nM | – |
| CC[C@@H](NC(=O)N1CCOCC1)C(=O)N1CCC[C@H]1C(=O)Nc1nc(-c2ccccc2)cs1 | 1630 nM | > 50000 nM | – |
| CCN(CC)C(=O)N[C@@H](C(=O)N1CCC[C@H]1C(=O)Nc1nc(-c2ccccc2)cs1)c1ccccc1 | 18 nM | > 50000 nM | – |
| O=C(N[C@@H](C(=O)N1CCC[C@H]1c1ncc(-c2ccccc2)s1)c1ccccc1)N1CCOCC1 | 2970 nM | > 50000 nM | – |
| O=C(Nc1ccccn1)N[C@@H](C(=O)N1CCC[C@H]1C(=O)Nc1nc(-c2ccccc2)cs1)c1ccccc1 | 30 nM | > 50000 nM | – |
| O=C(N[C@@H](C(=O)N1CCC[C@H]1C(=O)Nc1nc(-c2ccccc2)cs1)c1ccccc1)c1ccccc1 | 15 nM | > 50000 nM | half-life [1]: 2.3 h; half-life [2]: 2.7 h; Cmax [5]: 109 ng/mL; clearance [6]: 44.8 mL/min/kg; bioavailability [7]: 31%; Vd [8]: 4.2 L/kg; Tmax [9]: 2.3 h; AUC [10]: 367 ng·h/mL; AUC [11]: 588 ng·h/mL |
| CC(C)[C@@H](NC(=O)N1CCOCC1)C(=O)N1CCC[C@H]1C(=O)Nc1nc(-c2ccccc2)cs1 | 990 nM | > 50000 nM | – |
| CC(C)(C)c1csc(NC(=O)[C@@H]2CCCN2C(=O)[C@H](NC(=O)N2CCOCC2)c2ccccc2)n1 | 21 nM | > 50000 nM | – |
| O=C(Nc1ccccc1)N[C@@H](C(=O)N1CCC[C@H]1C(=O)Nc1nc(-c2ccccc2)cs1)c1ccccc1 | 2.3 nM | > 50000 nM | – |
| O=C(Nc1nc(-c2ccccc2)cs1)[C@@H]1CCCN1C(=O)[C@H](NC(=S)NC1CC1)c1ccccc1 | 34 nM | > 50000 nM | – |
| CC(C)C(=O)N[C@@H](C(=O)N1CCC[C@H]1C(=O)Nc1nc(-c2ccccc2)cs1)c1ccccc1 | 36 nM | > 50000 nM | – |
| O=C(Nc1nc(-c2ccccc2)cs1)[C@@H]1CCCN1C(=O)[C@H](NC(=O)N1CCCC1)c1ccccc1 | 3.1 nM | > 50000 nM | half-life [1]: 0.5 h; half-life [2]: 2.4 h; Cmax [5]: 63.9 ng/mL; clearance [6]: 55.1 mL/min/kg; bioavailability [7]: 20.4%; Vd [8]: 1.1 L/kg; Tmax [9]: 2.8 h; AUC [10]: 311 ng·h/mL; AUC [11]: 288 ng·h/mL |
| O=C(N[C@@H](C(=O)N1CCC[C@H]1c1nc(-c2ccccc2)no1)c1ccccc1)N1CCOCC1 | > 50000 nM | > 50000 nM | – |
| O=C(Nc1cccnc1)N[C@@H](C(=O)N1CCC[C@H]1C(=O)Nc1nc(-c2ccccc2)cs1)c1ccccc1 | 1.9 nM | > 50000 nM | – |

| Compound | EC50 [3] | CC50 [4] | further results |
| --- | --- | --- | --- |
| O=C(N[C@@H](C(=O)N1CCC[C@H]1C(=O)Nc1nc(-c2ccccc2)cs1)c1ccccc1)c1cccnc1 | 13 nM | > 50000 nM | – |
| O=C(Nc1nc(-c2ccccc2)cs1)[C@@H]1CCCN1C(=O)[C@H](NC(=O)N1CCOCC1)c1ccccc1 | 0.92 nM | > 50000 nM | half-life [1]: 0.46 h; half-life [2]: 1.6 h; Cmax [5]: 247 ng/mL; clearance [6]: 38.4 mL/min/kg; bioavailability [7]: 18.7%; Vd [8]: 1.04 L/kg; Tmax [9]: 0.8 h; AUC [10]: 436 ng·h/mL; AUC [11]: 404 ng·h/mL |
| O=C(N[C@@H](C(=O)N1CCC[C@H]1C(=O)Nc1nc(-c2ccccc2)cs1)c1ccccc1)C1CC1 | 4.6 nM | > 50000 nM | half-life [1]: 1.3 h; half-life [2]: 2.8 h; Cmax [5]: 260 ng/mL; clearance [6]: 27.1 mL/min/kg; bioavailability [7]: 45%; Vd [8]: 1.32 L/kg; Tmax [9]: 0.8 h; AUC [10]: 635 ng·h/mL; Ratio CC50/EC50 [12]: >10000; AUC [11]: 1440 ng·h/mL |
| CCC(=O)N[C@@H](C(=O)N1CCC[C@H]1C(=O)Nc1nc(-c2ccccc2)cs1)c1ccccc1 | 23 nM | > 50000 nM | – |
| CN1CCN(C(=O)N[C@@H](C(=O)N2CCC[C@H]2C(=O)Nc2nc(-c3ccccc3)cs2)c2ccccc2)CC1 | 0.85 nM | > 50000 nM | – |
| O=C(Nc1nc(-c2ccccc2)cs1)[C@@H]1CCCN1C(=O)[C@H](NC(=S)NC1CCCC1)c1ccccc1 | 5.2 nM | > 50000 nM | – |
| CN(C)C(=O)N[C@@H](C(=O)N1CCC[C@H]1C(=O)Nc1nc(-c2ccccc2)cs1)c1ccccc1 | 11 nM | > 50000 nM | – |
| O=C(N[C@@H](C(=O)N1CCC[C@H]1c1nc(-c2ccccc2)cs1)c1ccccc1)N1CCOCC1 | 9440 nM | > 50000 nM | – |
| O=C(Nc1nc(C2CCCCC2)cs1)[C@@H]1CCCN1C(=O)[C@H](NC(=O)N1CCOCC1)c1ccccc1 | 6 nM | > 50000 nM | – |
| O=C(N[C@@H](C(=O)N1CCC[C@H]1C(=O)Nc1nc(-c2ccccc2)cs1)c1ccccc1)C1CCCCC1 | 14 nM | > 50000 nM | – |
| O=C(Nc1nc(-c2ccccc2)cs1)[C@@H]1CCCN1C(=O)[C@H](NC(=S)Nc1cccnc1)c1ccccc1 | 23 nM | > 50000 nM | – |
| CC(C)(C)[C@@H](NC(=O)N1CCOCC1)C(=O)N1CCC[C@H]1C(=O)Nc1nc(-c2ccccc2)cs1 | 7060 nM | > 50000 nM | – |
| O=C(NC1CCCC1)N[C@@H](C(=O)N1CCC[C@H]1C(=O)Nc1nc(-c2ccccc2)cs1)c1ccccc1 | 13 nM | > 50000 nM | – |
| Cc1csc(NC(=O)[C@@H]2CCCN2C(=O)[C@H](NC(=O)N2CCOCC2)c2ccccc2)n1 | 400 nM | > 50000 nM | – |
| O=C(Nc1ccncc1)N[C@@H](C(=O)N1CCC[C@H]1C(=O)Nc1nc(-c2ccccc2)cs1)c1ccccc1 | 22 nM | > 50000 nM | – |
| O=C(Nc1nc(-c2ccccc2)cs1)[C@@H]1CCCN1C(=O)[C@H](NC(=O)N1CCCCC1)c1ccccc1 | 3.1 nM | > 50000 nM | – |
| O=C(N[C@@H](C(=O)N1CCC[C@H]1c1ncc(-c2ccccc2)[nH]1)c1ccccc1)N1CCOCC1 | 98 nM | > 50000 nM | – |
| O=C(N[C@@H](C(=O)N1CCC[C@H]1C(=O)Nc1nc(-c2ccccc2)cs1)c1ccccc1)c1ccccn1 | 22 nM | > 50000 nM | – |
| CCC[C@@H](NC(=O)N1CCOCC1)C(=O)N1CCC[C@H]1C(=O)Nc1nc(-c2ccccc2)cs1 | 270 nM | > 50000 nM | – |
| O=C(NC1CCCCCC1)N[C@@H](C(=O)N1CCC[C@H]1C(=O)Nc1nc(-c2ccccc2)cs1)c1ccccc1 | 3.8 nM | > 50000 nM | – |
| CC(C)(C)C(=O)N[C@@H](C(=O)N1CCC[C@H]1C(=O)Nc1nc(-c2ccccc2)cs1)c1ccccc1 | 86 nM | > 50000 nM | – |
| CCCC(=O)N[C@@H](C(=O)N1CCC[C@H]1C(=O)Nc1nc(-c2ccccc2)cs1)c1ccccc1 | 15 nM | > 50000 nM | – |
